Assay outcomes deposited in PubChem BioAssay by Johns Hopkins Ion Channel Center.
KCNK9 block = KCNK9 potassium channel inhibitors, primary screen, HEK293 cells, thallium flux | B-score at 10 µM | FluxOR thallium flux fluorescence; stronger effect = lower value | AID 488922, 2010 | 310,000 compounds, 1.2% hits;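 active = ratio B-score over 3 SD below the library mean, with starting fluorescence within 5 SD of its mean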;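 also: negative B-score means less thallium flux so channel inhibition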
Kir21 inh = inhibitors of mouse Kir2.1 inward-rectifier potassium channel; Inward rectifier potassium channel 2 (Mus musculus), P35561; HEK293-Kir2.1, FluxOR thallium flux fluorescence; stronger effect = lower value; B-score at 10 µM; 310,000 compounds, 0.85% hits; AID 1672, 2009;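 active = fluorescence ratio B-score at or below minus 3 SD of library scores, with starting-brightness B-score within 2 SD, cut at about -4.2 in these data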;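 also: channel flux triggered by added potassium and thallium sulfate stimulus; B-score of peak minus minimum fluorescence over baseline after thallium stimulus; more negative B-score means stronger Kir2.1 block with less thallium influx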
Target sequence (P35561 whole entry, looked up): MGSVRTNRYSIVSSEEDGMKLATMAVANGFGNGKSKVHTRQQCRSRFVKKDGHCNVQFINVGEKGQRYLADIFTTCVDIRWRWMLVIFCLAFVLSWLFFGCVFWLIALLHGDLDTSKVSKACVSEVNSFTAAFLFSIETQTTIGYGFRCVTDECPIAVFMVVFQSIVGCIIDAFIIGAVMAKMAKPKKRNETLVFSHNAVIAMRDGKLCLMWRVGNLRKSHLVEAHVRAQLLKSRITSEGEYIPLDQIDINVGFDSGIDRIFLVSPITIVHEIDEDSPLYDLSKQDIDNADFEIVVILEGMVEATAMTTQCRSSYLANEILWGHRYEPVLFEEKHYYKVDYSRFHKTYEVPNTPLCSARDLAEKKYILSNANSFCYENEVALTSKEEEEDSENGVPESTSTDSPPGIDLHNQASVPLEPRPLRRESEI
KCNQ1 pot = potentiators or activators of KCNQ1 channel, primary screen, cell-based, thallium flux, high-throughput | 310,000 compounds, 0.35% hits | B-score at 10 µM | AID 2648, 2010 | CHO-K1 KCNQ1, thallium flux FluxOR fluorescence; stronger effect = higher value | Potassium voltage-gated channel subfamily KQT member 1 (Homo sapiens), P51787;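 active = fluorescence ratio B-score, a plate-corrected score, at least three library SD, with initial intensity B-score within 5 SD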
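Material: CHO-K1 cells stably expressing KCNQ1. Medium: assay buffer for compound exposure, DMSO matched across wells. Reagent: K+/Tl+ depolarizing stimulus. Compound dosing: single-concentration screen. Times: 37 °C overnight plating, 90-min dark dye load, 20-min compound pretreatment. Technique: FluxOR Tl+ flux fluorescence.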
KCNQ1 block = inhibitors of human KCNQ1 channel, primary screen, cell-based, thallium flux, high-throughput | Potassium voltage-gated channel subfamily KQT member 1 (Homo sapiens), P51787 | CHO-K1 KCNQ1, FluxOR thallium flux fluorescence; stronger effect = higher value | B-score at 10 µM | 310,000 compounds, 1.3% hits;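 active = compounds whose thallium flux B-score, printed positive for inhibition, exceeds three library SD while starting fluorescence stays within three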;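 also: channel opened by potassium depolarization with thallium stimulus after 20 min compound exposure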
KCNK3 inh = human KCNK3 channel inhibitors, primary screen, CHO cells, FluxOR thallium flux, B-score. Potassium channel subfamily K member 3 (Homo sapiens), O14649. FluxOR fluorescence; stronger effect = lower value. B-score at 10 µM. 340,000 compounds, 0.84% hits. AID 602410, 2012;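 active = B-score under library mean minus 4 SD, starting fluorescence ratio at most library mean plus 5 SD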;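 also: more negative B-score means stronger inhibition of thallium flux through KCNK3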
hERG protect = hERG rescue from dofetilide block, primary screen, cell-based, CHO-hERG, FluxOR thallium flux, dofetilide IC70 | Voltage-gated inwardly rectifying potassium channel KCNH2 (Homo sapiens), Q12809 | dofetilide IC70 present | activation (rescue from dofetilide block), less the hit threshold, % at 10 µM | 310,000 compounds, 0.51% hits;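 active = activation above the mean of controls blocked by dofetilide plus 5 SD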;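 also: thallium influx through hERG after potassium depolarization seen as dye fluorescence rise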
* = called active by the depositor; i = inactive; · = no result shown. A selection: hits, their analogues and other compounds. The true share with any hit is near 3.7%.

SMILES	KCNK9 block	Kir21 inh	KCNQ1 pot	KCNQ1 block	KCNK3 inh	hERG protect
CN(Cc1ccccc1)C1=CC(=[N+]2CCCCC2)CC(C)(C)C1	i	-2.68	i	6*	i	-20.3
COc1ccc(NC(=O)CN2CCN(c3ccccn3)CC2)cc1Cl	i	-0.42	i	i	i	-2.2
Cc1cccc(OC(=O)NCCOC(=O)N(O)c2ccc(Cl)cc2)c1	i	-0.58	i	6*	i	-9.6
CCOC(=O)N1CCN(S(=O)(=O)N2CCCC(C(=O)NCCCN3CCCCC3)C2)CC1 (configuration not stated)	i	-0.96	i	i	i	-2.3
CN1CCN(Cc2ccc(-c3ccc(Cl)cc3)o2)CC1	i	-4.66*	i	i	i	-7.2
COc1ccc(OC)c2cc3ccccc3cc12	·	·	·	·	-12.2*	·
Cc1ccc(C(=O)CC(=O)COc2ccc(Cl)cc2)cc1	i	0.12	17*	i	i	-11.4
CCn1cc(CN2N=C(C)CC2c2ccccc2)c(C)n1 (configuration not stated)	i	-0.34	i	i	i	-2.2
COc1ccc(C(=O)NNC(=S)NC(=O)c2ccc(OC)cc2)cc1	i	-1.05	i	i	i	-9.1
C[C@H]1COC2=C1C(=O)C(=O)c1c2ccc2c1CCCC2(C)C	i	-5.44*	i	i	-8.71*	-18.3
COc1ccccc1-c1nnc(SC(C)C(=O)Nc2ccc(C(N)=O)cc2)o1 (configuration not stated)	i	0.36	i	i	i	-18.3
COc1cc2c(cc1OC)CN(C(=O)c1nn(Cc3ccccc3)c(=O)c3ccccc13)CC2	·	·	·	·	-9.27*	·
O=S(=O)(c1ccc2ccccc2c1)N1CCN=C1SCc1cccnc1	i	-5.02*	i	i	i	-12.7
CCC(=O)N(CC)c1nc(-c2ccc(OC)cc2)cs1	i	-0.02	i	i	i	9.0*
CCOC(=O)c1c(-c2ccccc2)csc1NC(=O)c1ccc(S(=O)(=O)N2CC(C)OC(C)C2)cc1 (configuration not stated)	i	1.13	i	i	i	-10.4
Cc1ccc(N2CCN(C(=O)C3CCC(=O)N(Cc4ccc(Cl)cc4)C3)CC2)c(C)c1 (configuration not stated)	i	-0.68	i	i	i	-11.8
CCOC(=O)c1sc(NC(=O)c2ccc(OC(C)=O)cc2)nc1C	i	0.69	13*	i	i	-4.8
N#C/C(=C/c1ccc(Sc2nc3ccccc3[nH]2)o1)c1ccccc1F	i	-2.1	i	17*	i	-18.4
CC(OC(=O)c1cc(=O)[nH]c2ccccc12)C(=O)NCc1ccccc1 (configuration not stated)	i	1.47	i	i	i	-12.5
COc1ccccc1Nc1nc(NCC2CCCO2)c2ccccc2n1 (configuration not stated)	i	-11.6*	i	i	i	-19.2
O=[N+]([O-])c1ccc(-n2cnc3ccccc32)c([N+](=O)[O-])c1	i	0.01	i	i	i	-10.3
Cc1cc(N(C)C)ccc1[N+](=O)[O-]	i	-0.39	i	i	i	4.7*
CC(C)Cc1c2c([nH]c(=S)c1C#N)CCCC2	i	-0.85	i	i	i	-2.4
Cc1cc(Cl)c(OCCOCCN2CCCC(C)C2)c(Br)c1 (configuration not stated)	i	-4.28*	i	i	i	-24.2
CC(=O)N1CCN=C1SCc1cccc(F)c1	i	0.57	i	i	i	-1.6
